This is a sample that favours compounds with a hit; in the whole collection about 12% have one here.
Arbovirus anti: arbovirus infection inhibition. inhibition, % at 10 µM. AID 1251. arbovirus infection cell-based antiviral screen. 200,000 tested, 0.37% active; in the data active means inhibition above about 30%
CHOP inh: inhibitors of CHOP induction in ER stress response; inhibition, % at 10 µM; AID 2732; CHO-K1 CHOP-promoter luciferase, tunicamycin-induced, 15-18 h; 220,000 tested, 3.8% active;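 active means compounds that reduced the stress-induced luciferase reporter signal by more than about 70% of percent inhibition, limit read from the data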;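 further: 0% = tunicamycin plus vehicle and 100% = wells without tunicamycin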
Wee1 stabilizer: blocks degradation of human Wee1 kinase; reporter increase, % at 5 µM; HeLa Luc-Wee1K328M stability, luciferase luminescence; 100% = proteasome inhibitor MG132 effect; AID 1321; 220,000 tested, 1.2% active; P30291;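 active means activation above the mean of all tested compounds plus 3 SD, set per screening run, cut at about 8.8% in these data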;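 further: cells exposed to compound for 20 h before luminescence read; 0% = DMSO alone and 100% = MG132 at 30 µM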
Target sequence (P30291 whole entry K328M): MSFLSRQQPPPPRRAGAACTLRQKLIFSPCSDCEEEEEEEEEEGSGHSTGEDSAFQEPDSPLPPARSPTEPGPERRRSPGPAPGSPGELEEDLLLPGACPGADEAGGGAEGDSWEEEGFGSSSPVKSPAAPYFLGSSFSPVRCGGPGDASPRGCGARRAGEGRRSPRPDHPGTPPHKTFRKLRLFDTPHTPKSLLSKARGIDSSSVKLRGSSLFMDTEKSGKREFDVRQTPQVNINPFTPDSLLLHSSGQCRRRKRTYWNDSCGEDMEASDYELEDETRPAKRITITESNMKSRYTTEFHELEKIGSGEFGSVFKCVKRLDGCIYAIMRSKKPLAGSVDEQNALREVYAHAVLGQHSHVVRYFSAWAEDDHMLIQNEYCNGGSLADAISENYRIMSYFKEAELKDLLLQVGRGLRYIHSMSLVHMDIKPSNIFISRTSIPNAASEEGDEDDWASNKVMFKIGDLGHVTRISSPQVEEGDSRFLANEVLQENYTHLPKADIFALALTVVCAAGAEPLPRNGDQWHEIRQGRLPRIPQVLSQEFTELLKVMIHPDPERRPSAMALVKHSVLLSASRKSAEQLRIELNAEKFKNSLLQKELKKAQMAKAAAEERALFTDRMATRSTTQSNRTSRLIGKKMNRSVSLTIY
L major viab: inhibitors of Leishmania major promastigote growth. Leishmania major promastigotes, resazurin fluorescence viability. inhibition, % at 10 µM. 200,000 tested, 9% active;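 further: promastigotes grown with compound for 44 hours at 28 °C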
PKD1 kinase inh: blocks activity of human protein kinase D1; PKD1 kinase fluorescence polarization assay; 200,000 tested, 0.056% active; Q15139; inhibition, % (test concentration not listed)
Rad51 HR inh: Rad51 (human) homologous recombination inhibition; Q06609; hRad51 DNA strand exchange, fluorescence dequenching; inhibition, % at 10 µM; 200,000 tested, 0.085% active;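 active means inhibition above 40% at the single screening dose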;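 further: 0% = DMSO control wells and 100% = blanks with heterologous ssDNA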
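System: human Rad51 nucleoprotein filaments preassembled on unlabelled ssDNA. Reagent: labelled 47-mer dsDNA for strand exchange. Schedule: 30-min compound preincubation and 15-min exchange, both room temperature. Measured by: FRET fluorescence dequenching, excitation 485 nm, emission 520 nm. Read-out: Fluorescence-based percent inhibition, control- and blank-normalised. Benchmarks: plate controls and plate blanks.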
* marks the source's active call; other numbers are inactive results; x = no result given. Unless noted, no stated cut-off is given here; in the data, active means inhibition above about 50%; inactive means the rest.

SMILES	Arbovirus anti	CHOP inh	Wee1 stabilizer	L major viab	PKD1 kinase inh	Rad51 HR inh
CC(C)c1ccc(NC(=O)c2csnn2)cc1	4.5	40.4	-1.7	6.6	-11.9	-2.6
Nc1ncnc(Oc2ccccc2F)c1[N+](=O)[O-]	7.0	8.3	-1.0	-1.0	4.6	-6.1
CCN(CC)c1nc(Nc2ccccc2)nc(Oc2ccc(=O)n(C)n2)n1	-1.4	71.3*	-1.4	37.0	-4.6	0.2
CCn1nc(C(=O)OCC(=O)c2c[nH]c3ccccc23)c2ccccc2c1=O	6.9	41.5	-2.7	24.0	3.1	-7.4
COC(=O)C1C(c2ccc(OC)cc2)C(C(=O)OC)S(=O)(=O)C(CCN2CCCCC2)S1(=O)=O (stereo unspecified)	13.4	7.0	0.3	-3.2	0.6	-4.0
CC12CCC(C(=O)N(Cc3ccccc3)Cc3ccccc3)(OC1=O)C2(C)C (stereo unspecified)	-17.1	37.1	2.8	71.5*	-3.0	10.2
CCSc1nc(O)cc(=O)[nH]1	x	5.8	10.6*	x	x	17.2
Cc1ccc(CSc2nnc(-c3ccncc3)n2CC2CCCO2)cc1 (stereo unspecified)	6.9	-17.9	-0.7	-7.5	-4.3	-4.6
O=C(COc1ccc(Cl)cc1)N/N=C/CCc1ccccc1	1.6	41.0	-1.4	-9.4	-0.9	-5.3
CCOC(=O)c1cc2c(ccn2C)n1Cc1ccccc1Cl	-3.5	2.3	-1.2	9.7	0.8	29.9
OC(CNCc1ccccc1F)(c1ccc(F)cc1)c1ccc(F)cc1	-2.6	75.0*	0.3	36.9	1.3	-7.3
CCC(Sc1nc2cc3c(cc2c(=O)n1Cc1ccco1)OCO3)C(=O)Nc1cccc(OC)c1 (stereo unspecified)	-16.6	55.7	-0.2	95.7*	-6.8	8.2
CC1CCC(C(C)C)C(OCC(O)CNC(C)c2ccccc2)C1 (stereo unspecified)	-37.7	93.2*	-1.6	76.8*	-10.4	-17.0
CCOC(=O)c1c(-c2ccccc2)csc1NC(=S)NC	-0.8	92.6*	1.8	61.6*	-3.1	0.7
N#CC(c1cccc(Cl)c1)c1ncc(C(F)(F)F)cc1Cl (stereo unspecified)	-7.3	58.8	-2.7	-4.7	9.8	-1.6
CCOc1cc(CNC2CCCC2)ccc1OCc1ccccc1Cl	-33.6	27.3	-1.7	100.2*	1.8	7.5
CCCCS(=O)(=O)Nc1ccc(C)cn1	3.2	2.4	-1.0	6.1	2.5	-1.8
O=C(O)CSC1=NC(=Nc2cccc(Cl)c2)C2(CCCCC2)N1c1ccccc1	0.4	28.3	-0.3	-0.2	-2.5	12.4
COc1ccc(/C=C(\CC(=O)O)c2nc3ccccc3s2)cc1O	0.4	42.2	2.9	-4.5	-1.7	22.1
COc1cccc(N2CCN(c3ncnc4c3[nH]c3ccc(F)cc34)CC2C)c1 (stereo unspecified)	-46.6	x	-2.0	100.4*	-7.2	3.1
COc1cc(OC)cc(-c2cc3nc(C)c(CCC(=O)NCc4ccccc4)c(C)n3n2)c1	x	83.7*	-0.2	x	x	9.3
S=C(NC12CC3CC(CC(C3)C1)C2)N1CCCC1	17.6	5.3	-2.2	53.2*	-12.6	1.0
CC1(C)CC(=O)C2=C(C1)N(CCN1CCOCC1)C1=C(C(=O)CC(C)(C)C1)C2c1cccc(Cl)c1	4.2	5.6	3.9	61.1*	6.9	-12.3
Fc1ccc(-c2[nH]ncc2CN(CC2CCC2)CC2CCCO2)c(F)c1 (stereo unspecified)	-2.6	18.8	3.4	3.0	2.2	1.4
O=c1cc2c(=O)oc3cc(O)c(O)oc3c2c(O)c1O	x	-0.1	1.9	x	x	-23.0
CCOc1ccc(-n2nnc3c(=O)n(CC(=O)N4CCCc5ccccc54)cnc32)cc1	-16.3	8.1	-0.4	54.8*	1.8	-2.4
CC(C)CCNC(=O)C(c1ccco1)N(Cc1ccccc1)C(=O)c1snc(C(N)=O)c1N (stereo unspecified)	2.5	22.8	-0.3	4.7	1.0	-0.9
Cc1c(CCOC(=O)c2cc([N+](=O)[O-])cc([N+](=O)[O-])c2)sc[n+]1CC(=O)c1ccc(Br)cc1	0.6	9.1	-1.7	99.6*	-5.8	1.2
COc1ccc(OCC(=O)N/N=C(\C)CC(=O)Nc2cccc([N+](=O)[O-])c2)cc1	2.9	15.9	-1.8	-1.0	-3.3	-0.6
Cc1ccc(NC(=O)CSc2nnc(-c3ccccc3C)o2)cc1C	-0.4	70.1*	-0.4	3.0	1.8	-0.8

Screens as filed in PubChem BioAssay.
